Results taken from ChEMBL document CHEMBL1135739, “Radiolabeled amino acids for tumor imaging with PET: radiosynthesis and biological evaluation of 2-amino-3-[18F]fluoro-2-methylpropanoic acid and 3-[18F]fluoro-2-methyl-2-(methylamino)propanoic acid” (J Med Chem, 2002).

Assays:
[1] = species: Rattus norvegicus; assay: Radioactivity distribution in kidney of normal fischer rat after injection of [18F]fluoro-2-methylpropanoic acid after 5 min.; type: ADME, organism-based; conditions: in vivo
In short: (§1)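 Male Fischer 344 rats (200–250 g), fed ad libitum, anesthetized with intramuscular ketamine:xylazine (1:1, 0.1 mL/100 g). About 85 μCi tracer in 0.3 mL sterile water was given by tail-vein catheter. Groups of four were killed at 5, 30, 60 or 120 min. Tissues were weighed and gamma-counted against dose standards, decay-corrected, and expressed as %ID/g (mean ± standard error).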

[2] = species: Rattus norvegicus; assay: Radioactivity distribution in kidney of tumor-bearing fischer rat after injection of [18F]fluoro-2-methylpropanoic acid after 120 min; type: ADME, organism-based; conditions: in vivo, 2 h
In short: (§2)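 Male Fischer 344 rats carried intracranial 9L gliosarcoma, stereotactically implanted (4×10^4 cells) and used 17–19 days later. Awake, restrained animals received about 35 μCi tracer in 0.3 mL sterile water via the tail vein and were killed at 5, 60 or 120 min (n = 4–5). Tissues were weighed, gamma-counted, decay-corrected and reported as %ID/g ± standard error.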

[3] = species: Rattus norvegicus; assay: Radioactivity distribution in kidney of tumor-bearing fischer rat after injection of [18F]fluoro-2-methylpropanoic acid after 5 min; type: ADME, organism-based; conditions: in vivo; in short: as §2
[4] = species: Rattus norvegicus; assay: Radioactivity distribution in kidney of tumor-bearing fischer rat after injection of [18F]fluoro-2-methylpropanoic acid after 60 min; type: ADME, organism-based; conditions: in vivo, 1 h; in short: as §2
[5] = species: Rattus norvegicus; assay: Radioactivity distribution in muscle of tumor-bearing fischer rat after injection of [18F]fluoro-2-methylpropanoic acid after 120 min; type: ADME, organism-based, Muscle tissue; conditions: in vivo, 2 h; in short: as §2
[6] = species: Rattus norvegicus; assay: Radioactivity distribution in blood of normal fischer rat after injection of [18F]fluoro-2-methylpropanoic acid after 30 min.; type: ADME, organism-based; conditions: in vivo, 0.5 h
In short: (§3)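 Normal male Fischer 344 rats (200–250 g), anesthetized with i.m. ketamine:xylazine (1:1), got ~85 μCi of tracer in 0.3 mL sterile water i.v. via tail-vein catheter. Groups of four were killed at 5, 30, 60 or 120 min. Tissues were weighed and gamma-counted against dose standards, and counts were decay-corrected to %ID/g. Results are mean ± standard error (n = 4), compared by one-way ANOVA.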

[7] = species: Rattus norvegicus; assay: Radioactivity distribution in brain of normal fischer rat after injection of [18F]fluoro-2-methylpropanoic acid after 120 min.; type: ADME, organism-based; conditions: in vivo, 2 h; in short: as §3
[8] = species: Rattus norvegicus; assay: Radioactivity distribution in brain of normal fischer rat after injection of [18F]fluoro-2-methylpropanoic acid after 30 min.; type: ADME, organism-based; conditions: in vivo, 0.5 h; in short: as §3
[9] = species: Rattus norvegicus; assay: Radioactivity distribution in brain of normal fischer rat after injection of [18F]fluoro-2-methylpropanoic acid after 5 min.; type: ADME, organism-based; conditions: in vivo; in short: as §3
[10] = species: Rattus norvegicus; assay: Radioactivity distribution in spleen of normal fischer rat after injection of [18F]fluoro-2-methylpropanoic acid after 5 min.; type: ADME, organism-based; conditions: in vivo
In short: (§4)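 Male Fischer 344 rats (200–250 g), fed ad libitum, under intramuscular ketamine:xylazine anesthesia, got ~85 μCi radiotracer in 0.3 mL sterile water by tail-vein catheter. Groups of four were killed at 5, 30, 60 or 120 min. Dissected tissues were weighed and gamma-counted with dose standards. Counts were decay-corrected and given as %ID/g, mean ± standard error. Tissues were compared by one-way ANOVA.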

[11] = species: Rattus norvegicus; assay: Radioactivity distribution in spleen of normal fischer rat after injection of [18F]fluoro-2-methylpropanoic acid after 60 min.; type: ADME, organism-based; conditions: in vivo, 1 h; in short: as §4
[12] = species: Rattus norvegicus; assay: Radioactivity distribution in spleen of tumor-bearing fischer rat after injection of [18F]fluoro-2-methylpropanoic acid after 120 min; type: ADME, organism-based; conditions: in vivo, 2 h
In short: (§5)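 Male Fischer rats had 4×10^4 9L gliosarcoma cells implanted stereotactically into the brain, 3 mm right of midline, 1 mm anterior to bregma, 5 mm deep. They were used 17–19 days later. Awake, restrained rats got ~35 μCi in 0.3 mL sterile water by tail vein and were killed at 5, 60 or 120 min. Tissues, tumor and contralateral brain were gamma-counted, decay-corrected, as %ID/g, mean ± SE, n = 4–5.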

[13] = species: Rattus norvegicus; assay: Radioactivity distribution in spleen of tumor-bearing fischer rat after injection of [18F]fluoro-2-methylpropanoic acid after 60 min; type: ADME, organism-based; conditions: in vivo, 1 h; in short: as §5
[14] = species: Rattus norvegicus; assay: Radioactivity distribution in pancreas of tumor-bearing fischer rat after injection of [18F]fluoro-2-methylpropanoic acid after 120 min; type: ADME, organism-based; conditions: in vivo, 2 h; in short: as §2
[15] = species: Rattus norvegicus; assay: Radioactivity distribution in spleen of normal fischer rat after injection of [18F]fluoro-2-methylpropanoic acid after 120 min.; type: ADME, organism-based; conditions: in vivo, 2 h; in short: as §4
[16] = species: Rattus norvegicus; assay: Radioactivity distribution in testis of normal fischer rat after injection of [18F]fluoro-2-methylpropanoic acid after 30 min.; type: ADME, organism-based; conditions: in vivo, 0.5 h; in short: as §4
[17] = species: Rattus norvegicus; assay: Radioactivity distribution in lung of normal fischer rat after injection of [18F]fluoro-2-methylpropanoic acid after 30 min.; type: ADME, organism-based; conditions: in vivo, 0.5 h; in short: as §1
[18] = species: Rattus norvegicus; assay: Radioactivity distribution in pancreas of normal fischer rat after injection of [18F]fluoro-2-methylpropanoic acid after 5 min.; type: ADME, organism-based; conditions: in vivo; in short: as §1
[19] = species: Rattus norvegicus; assay: Radioactivity distribution in muscle of normal fischer rat after injection of [18F]fluoro-2-methylpropanoic acid after 120 min.; type: ADME, organism-based, Muscle tissue; conditions: in vivo, 2 h; in short: as §1
[20] = species: Rattus norvegicus; assay: Radioactivity distribution in muscle of normal fischer rat after injection of [18F]-fluoro-2-methylpropanoic acid after 5 min.; type: ADME, organism-based, Muscle tissue; conditions: in vivo; in short: as §1
[21] = species: Rattus norvegicus; assay: Radioactivity distribution in lung of tumor-bearing fischer rat after injection of [18F]fluoro-2-methylpropanoic acid after 60 min; type: ADME, organism-based; conditions: in vivo, 1 h; in short: as §2
[22] = species: Rattus norvegicus; assay: Radioactivity distribution in bone of normal fischer rat after injection of [18F]fluoro-2-methylpropanoic acid after 120 min.; type: ADME, organism-based, Bone element; conditions: in vivo, 2 h; in short: as §3
[23] = species: Rattus norvegicus; assay: Radioactivity distribution in bone of normal fischer rat after injection of [18F]fluoro-2-methylpropanoic acid after 5 min.; type: ADME, organism-based, Bone element; conditions: in vivo; in short: as §3
[24] = species: Rattus norvegicus; assay: Radioactivity distribution in bone of normal fischer rat after injection of [18F]fluoro-2-methylpropanoic acid after 60 min.; type: ADME, organism-based, Bone element; conditions: in vivo, 1 h; in short: as §3
[25] = species: Rattus norvegicus; assay: Radioactivity distribution in bone of tumor-bearing fischer rat after injection of [18F]fluoro-2-methylpropanoic acid after 60 min; type: ADME, organism-based, Bone element; conditions: in vivo, 1 h
In short: (§6)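 Male Fischer 344 rats carried intracranial 9L gliosarcoma, implanted stereotactically (4×10^4 cells) and used 17–19 days later. Awake restrained rats got ~35 μCi of tracer in 0.3 mL sterile water by tail-vein injection and were killed at 5, 60 or 120 min. Tissues were weighed and gamma-counted, and counts were decay-corrected to %ID/g. Results are mean ± standard error; n = 4 at 5 and 120 min, n = 5 at 60 min.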

[26] = species: Rattus norvegicus; assay: Radioactivity distribution in blood of tumor-bearing fischer rat after injection of [18F]fluoro-2-methylpropanoic acid after 5 min; type: ADME, organism-based; conditions: in vivo; in short: as §6
[27] = species: Rattus norvegicus; assay: Radioactivity distribution in heart of tumor-bearing fischer rat after injection of [18F]fluoro-2-methylpropanoic acid after 5 min; type: ADME, organism-based; conditions: in vivo; in short: as §6
[28] = species: Rattus norvegicus; assay: Radioactivity distribution in liver of normal fischer rat after injection of [18F]fluoro-2-methylpropanoic acid after 30 min.; type: ADME, organism-based; conditions: in vivo, 0.5 h; in short: as §1
[29] = species: Rattus norvegicus; assay: Radioactivity distribution in liver of tumor-bearing fischer rat after injection of [18F]fluoro-2-methylpropanoic acid after 120 min; type: ADME, organism-based; conditions: in vivo, 2 h; in short: as §2
[30] = species: Rattus norvegicus; assay: Radioactivity distribution in brain of tumor-bearing fischer rat after injection of [18F]fluoro-2-methylpropanoic acid after 5 min; type: ADME, organism-based; conditions: in vivo; in short: as §6
[31] = species: Rattus norvegicus; assay: Radioactivity distribution in tumor of tumor-bearing fischer rat after injection of [18F]fluoro-2-methylpropanoic acid after 120 min; type: ADME, organism-based; conditions: in vivo, 2 h; in short: as §5
[32] = species: Rattus norvegicus; assay: Radioactivity distribution in tumor of tumor-bearing fischer rat after injection of [18F]fluoro-2-methylpropanoic acid after 60 min; type: ADME, organism-based; conditions: in vivo, 1 h; in short: as §5
[33] = species: Rattus norvegicus; assay: Radioactivity distribution in testis of normal fischer rat after injection of [18F]fluoro-2-methylpropanoic acid after 120 min.; type: ADME, organism-based; conditions: in vivo, 2 h; in short: as §4
[34] = species: Rattus norvegicus; assay: Radioactivity distribution in heart of normal fischer rat after injection of [18F]fluoro-2-methylpropanoic acid after 30 min.; type: ADME, organism-based; conditions: in vivo, 0.5 h; in short: as §3

CC(N)(C[18F])C(=O)O.Cl (centres undefined)
ID/g [1]: 6.36%
ID/g [2]: 3.64%
ID/g [3]: 8.66%
ID/g [4]: 6.2%
ID/g [5]: 0.21%
ID/g [6]: 0.25%
ID/g [7]: 0.05%
ID/g [8]: 0.05%
ID/g [9]: 0.04%
ID/g [10]: 0.83%
ID/g [11]: 0.5%
ID/g [12]: 0.32%
ID/g [13]: 0.55%
ID/g [14]: 1.42%
ID/g [15]: 0.33%
ID/g [16]: 0.1%
ID/g [17]: 0.54%
ID/g [18]: 3.46%
ID/g [19]: 0.19%
ID/g [20]: 0.22%
ID/g [21]: 0.38%
ID/g [22]: 0.13%
ID/g [23]: 0.27%
ID/g [24]: 0.19%
ID/g [25]: 0.25%
ID/g [26]: 0.72%
ID/g [27]: 0.4%
ID/g [28]: 0.56%
ID/g [29]: 0.25%
ID/g [30]: 0.035%
ID/g [31]: 1.87%
ID/g [32]: 1.96%
ID/g [33]: 0.1%
ID/g [34]: 0.29%
